According to ChEMBL document CHEMBL4665832, “Benzylidene thiazolidinediones: Synthesis, in vitro investigations of antiproliferative mechanisms and in vivo efficacy determination in combination with Imatinib” (Bioorg Med Chem Lett, 2020):
Active and inactive are the calls of the source. No cut-off for these calls is given here.

How the values were obtained:
MDA-MB-435 = assay: Antiproliferative activity against human MDA-MB-435 cells assessed as cell growth inhibition; type: functional
Method in brief: (§1)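 Cell lines screened for growth inhibition and GI₅₀ derived. Each value is the mean of 3 independent experiments.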

MOLT-4 = assay: Antiproliferative activity against human MOLT-4 cells assessed as cell growth inhibition; type: functional; method in brief: as §1
[1] = Cytotoxicity against hepatocytes (unknown origin) assessed as cell growth by MTT assay relative to control; type: cell-based, Hepatocyte; set-up: concentration or dose not given beside the values
Jurkat = assay: Antiproliferative activity against human Jurkat cells assessed as cell growth inhibition; type: functional; method in brief: as §1
HL-60 = assay: Antiproliferative activity against human HL-60 cells assessed as cell growth inhibition; type: functional; method in brief: as §1
U-937 = assay: Antiproliferative activity against human U-937 cells assessed as cell growth inhibition; type: functional; method in brief: as §1
DU-145 = assay: Antiproliferative activity against human DU-145 cells assessed as cell growth inhibition; type: functional; method in brief: as §1
K562 [2] = assay: Induction of apoptosis in human K562 cells assessed as increase in activated caspase-3 expression at 5 to 20 uM measured after 72 hrs by Western blot analysis; type: functional, cell-based; conditions: dose microM 5-20, time 72.0 hrs
Method in brief: (§2)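 K562 cells treated 72 h at 5, 10 or 20 µM alongside DMSO vehicle control. Cleaved PARP1 and caspase 3 detected by Western blot and normalised to actin. Means of at least two experiments, SD.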

K562 [3] = assay: Cell cycle arrest in human K562 cells assessed as accumulation at G0/G1 phase at 5 uM measured after 24 hrs by flow cytometry analysis; type: functional, cell-based
Method in brief: (§3)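 K562 cells exposed to 5 µM for 24 h, then cell-cycle phase distribution measured by flow cytometry. Untreated cells served as negative control and DMSO as vehicle control. SEM of n = 3. Two-tailed Student's t-test, P < 0.05.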

K562 [4] = assay: Cell cycle arrest in human K562 cells assessed as decrease in cells accumulation at G2/M phase at 5 to 20 uM measured by flow cytometry analysis; type: functional, cell-based; conditions: dose microM 5-20, time hrs 24-72, TDE = time-dependent effect
Method in brief: (§4)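 K562 cells exposed to 5, 10 or 20 µM and sampled at 24, 48 and 72 h. Phase distribution (G0/G1, S, G2/M) measured by flow cytometry. Untreated and DMSO vehicle controls. SEM of n = 3. Two-tailed t-test, P < 0.05.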

K562 [5] = assay: Potentiation of imatinib-induced anticancer activity against human K562 cells assessed as cell growth inhibition at 1 uM by MTT assay (reference value: 71%); type: functional; conditions: read-out: GI
K562 [6] = assay: Potentiation of imatinib-induced antitumor activity against human K562 cells xenografted in mouse assessed as reduction in tumor volume at 100 mg/kg, ip administered for 30 days co-treated with imatinib at 100 mg/kg and measured every day for 30 days; type: functional, organism-based; conditions: time 30.0 day
Method in brief: (§5)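 Mice implanted subcutaneously in the right rear flank with 6 × 10⁶ K562 cells/100 μl in 50% matrigel. Dosed intraperitoneally: compound alone 200 mg/kg, or compound 100 mg/kg plus imatinib 100 mg/kg; controls were imatinib 100 mg/kg and saline. Tumour volume tracked over time, n = 6. Dunnett's test against control.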

K562 [7] = assay: Downregulation of cyclin-D1 expression in human K562 cells at 10 to 20 uM measured after 24 hrs by Western blot analysis; type: functional, cell-based; conditions: dose microM 10-20, time 24.0 hrs
Method in brief: (§6)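 K562 cells treated at 10 or 20 µM for 24, 48 or 72 h. PCNA and cyclin D1 detected by Western blot, bands quantified and normalised to actin. Means of three separate experiments, SD, P < 0.05.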

MCF7 = assay: Antiproliferative activity against human MCF7 cells assessed as cell growth inhibition; type: functional; method in brief: as §1
K562 [8] = assay: Antitumor activity against human K562 cells xenografted in mouse assessed as reduction in tumor volume at 200 mg/kg, ip administered for 30 days and measured every day for 30 days; type: functional, organism-based; conditions: time 30.0 day; method in brief: as §5
HOP-62 = assay: Antiproliferative activity against human HOP-62 cells assessed as cell growth inhibition; type: functional; method in brief: as §1
K562 [9] = assay: Cell cycle arrest in human K562 cells assessed as increase in cells accumulation at G0/G1 phase measured after 24 to 72 hrs by flow cytometry analysis; type: functional, cell-based; conditions: dose microM 5-20, time hrs 24-72; method in brief: as §4
K562 [10] = assay: Cell cycle arrest in human K562 cells assessed as decrease in cells accumulation at G2/M phase measured after 24 to 72 hrs by flow cytometry analysis; type: functional, cell-based; conditions: dose microM 5-20, time hrs 24-72; method in brief: as §4
K562 [11] = assay: Cell cycle arrest in human K562 cells assessed as decrease in cells accumulation at S phase measured after 24 to 72 hrs by flow cytometry analysis; type: functional, cell-based; conditions: dose microM 5-20, time hrs 24-72; method in brief: as §4
K562 [12] = assay: Cell cycle arrest in human K562 cells assessed as accumulation at G2/M phase at 5 uM measured after 24 hrs by flow cytometry analysis; type: functional, cell-based; method in brief: as §3
K562 [13] = assay: Antiproliferative activity against human K562 cells assessed as cell growth inhibition; type: functional; method in brief: as §1
K562 [14] = assay: Cell cycle arrest in human K562 cells assessed as increase in cells accumulation at G0/G1 phase at 5 to 20 uM measured by flow cytometry analysis; type: functional, cell-based; conditions: dose microM 5-20, time hrs 24-72, TDE = time-dependent effect; method in brief: as §4
PC-3 = assay: Antiproliferative activity against human PC-3 cells assessed as cell growth inhibition; type: functional; method in brief: as §1
K562 [15] = assay: Cell cycle arrest in human K562 cells assessed as decrease in cells accumulation at S phase at 5 to 20 uM measured by flow cytometry analysis; type: functional, cell-based; conditions: dose microM 5-20, time hrs 24-72, TDE = time-dependent effect; method in brief: as §4
K562 [16] = assay: Downregulation of PCNA expression in human K562 cells at 10 to 20 uM measured after 24 hrs by Western blot analysis; type: functional, cell-based; conditions: dose microM 10-20, time 24.0 hrs; method in brief: as §6
K562 [17] = assay: Anticancer activity against human K562 cells assessed as cell growth inhibition at 1 uM by MTT assay relative to control; type: functional; conditions: read-out: GI
Method in brief: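 K562 cells given imatinib 1 µM or test compound 1 µM alone, or imatinib 1 µM plus test compound 1 µM. Proliferation read by MTT assay and expressed as % inhibition.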

KB = assay: Antiproliferative activity against human KB cells assessed as cell growth inhibition; type: functional; method in brief: as §1
K562 [18] = assay: Cell cycle arrest in human K562 cells assessed as accumulation at S phase at 5 uM measured after 24 hrs by flow cytometry analysis; type: functional, cell-based; method in brief: as §3
[19] = Acute toxicity in po dosed mouse assessed as maximum tolerated dose; type: organism-based; conditions: in vivo
Method in brief: (§7)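 Healthy mice were given oral doses that increased over the study period. Each higher dose was given only if the previous dose was well tolerated. All animals were monitored for body weight loss, behavioural changes and mortality to set the maximum tolerated dose.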

K562 [20] = assay: Downregulation of PCNA expression in human K562 cells at 10 to 20 uM measured after 48 to 72 hrs by Western blot analysis; type: functional, cell-based; conditions: dose microM 10-20, time hrs 48-72; method in brief: as §6
K562 [21] = assay: Induction of apoptosis in human K562 cells assessed as increase in cleaved PARP1 expression at 5 to 20 uM measured after 72 hrs by Western blot analysis; type: functional, cell-based; conditions: dose microM 5-20, time 72.0 hrs; method in brief: as §2
[22] = Acute toxicity in po dosed mouse assessed as mortality; type: organism-based; conditions: in vivo; method in brief: as §7
[23] = Antiproliferative activity against human GURAV cells assessed as cell growth inhibition; type: functional; method in brief: as §1
[24] = Acute toxicity in po dosed mouse assessed as body weight loss; type: organism-based; conditions: in vivo; method in brief: as §7

O=C(COc1ccc(/C=C2\SC(=O)NC2=O)cc1)Nc1cccc(C(F)(F)F)c1
GI50 (MDA-MB-435): > 100 µM
GI50 (MOLT-4): 47.3 µM
viability [1]: > 70%
GI50 (Jurkat): 26.5 µM
GI50 (HL-60): 73.3 µM
GI50 (U-937): 49.1 µM
GI50 (DU-145): 59.2 µM

O=C(COc1ccc(/C=C2\SC(=O)NC2=O)cc1)Nc1ccc(Cl)cc1C(F)(F)F
Activity (K562 [2]): Dose-dependent effect
Activity (K562 [3]): Active
Activity (K562 [4]): Tde
GI50 (MOLT-4): 32.5 µM
inhibition of growth at 1 µM (K562 [5]): 82%
Activity (K562 [6]): Active
inhibition (K562 [7]): inactive
GI50 (MCF7): 49.7 µM
Activity (K562 [8]): Active
viability [1]: > 70%
GI50 (HOP-62): > 100 µM
Activity (K562 [9]): Dose-dependent effect
Activity (K562 [10]): Dose-dependent effect
Activity (K562 [11]): Dose-dependent effect
Activity (K562 [12]): Active
GI50 (K562 [13]): 0.23 µM
Activity (K562 [14]): Tde
GI50 (PC-3): > 100 µM
GI50 (Jurkat): 28.9 µM
Activity (K562 [15]): Tde
GI50 (HL-60): 56.7 µM
inhibition (K562 [16]): inactive
inhibition of growth at 1 µM (K562 [17]): 65%
GI50 (KB): > 100 µM
Activity (K562 [18]): Active
MTD [19]: 2000 mg/kg
GI50 (U-937): 67.5 µM
inhibition (K562 [20]): Active
Activity (K562 [21]): Dose-dependent effect
Activity [22]: Non-Toxic
GI50 [23]: 86.8 µM
Activity [24]: Non-Toxic
